{"source": "ChEMBL document CHEMBL4477254", "about": "“Synthesis and biological evaluation of some novel triazole hybrids of curcumin mimics and their selective anticancer activity against breast and prostate cancer cell lines” (Bioorg Med Chem Lett, 2016)", "key": {"[1]": {"system": "PC-3", "assay": "Cell cycle arrest in human PC3 cells assessed as accumulation at G2/M phase at 8.8 uM after 24 hrs by propidium iodide staining based flow cytometry (reference value: 2.25%)", "format": "functional", "method_in_brief": "(§1)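 Cells treated 24 h with test compound, MCF-7 at various concentrations and PC-3 at various concentrations; cells harvested, stained with propidium iodide and acquired by flow cytometry for cell cycle phase distribution.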"}, "[2]": {"system": "PC-3", "assay": "Induction of apoptosis in human PC3 cells assessed as late apoptotic cells at 4.8 uM after 24 hrs by annexin V-FITC/propidium iodide staining based flow cytometry (reference value: 0.80%)", "format": "functional", "method_in_brief": "(§2)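 MCF-7 cells exposed to 3, 6 or 9 μM and PC-3 cells to 4.8 or 8.8 μM for 24 h, then harvested and dual-stained with Annexin V-FITC/PI and read by flow cytometry. Gates: live AnnexinV⁻/PI⁻, early apoptotic AnnexinV⁺/PI⁻, necrotic AnnexinV⁻/PI⁺.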"}, "[3]": {"system": "PC-3", "assay": "Induction of apoptosis in human PC3 cells assessed as viable cells at 8.8 uM after 24 hrs by annexin V-FITC/propidium iodide staining based flow cytometry (reference value: 92.24%)", "format": "functional", "conditions": "PC-3, 24 h, read-out: Activity", "method_in_brief": "as §2"}, "[4]": {"system": "PC-3", "assay": "Induction of mitochondrial membrane depolarization in human PC3 cells at 8.8 uM after 24 hrs by JC-1 staining based flow cytometry (reference value: 4.51%)", "format": "functional"}, "[5]": {"system": "PC-3", "assay": "Induction of apoptosis in human PC3 cells assessed as late apoptotic cells at 8.8 uM after 24 hrs by annexin V-FITC/propidium iodide staining based flow cytometry (reference value: 0.80%)", "format": "functional", "method_in_brief": "as §2"}, "[6]": {"system": "PC-3", "assay": "Induction of apoptosis in human PC3 cells assessed as increase in early apoptotic cells after 24 hrs by annexin V-FITC/propidium iodide staining based flow cytometry", "format": "functional, cell-based", "method_in_brief": "as §2"}, "[7]": {"assay": "Drug metabolism in liver microsomes (unknown origin) assessed as compound remaining at 8 ug/ml after 5 mins in presence of NADPH by UPLC analysis", "format": "ADME, Microsome", "conditions": "read-out: Drug metabolism", "method_in_brief": "(§3)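 Microsomal metabolic stability; percentage of compound remaining intact measured after 5 min incubation in presence of microsomes.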"}, "[8]": {"target": "Serine/threonine-protein kinase AKT (Homo sapiens) (UniProt P31751+Q9Y243+P31749)", "sequence (P31749 whole entry, looked up)": "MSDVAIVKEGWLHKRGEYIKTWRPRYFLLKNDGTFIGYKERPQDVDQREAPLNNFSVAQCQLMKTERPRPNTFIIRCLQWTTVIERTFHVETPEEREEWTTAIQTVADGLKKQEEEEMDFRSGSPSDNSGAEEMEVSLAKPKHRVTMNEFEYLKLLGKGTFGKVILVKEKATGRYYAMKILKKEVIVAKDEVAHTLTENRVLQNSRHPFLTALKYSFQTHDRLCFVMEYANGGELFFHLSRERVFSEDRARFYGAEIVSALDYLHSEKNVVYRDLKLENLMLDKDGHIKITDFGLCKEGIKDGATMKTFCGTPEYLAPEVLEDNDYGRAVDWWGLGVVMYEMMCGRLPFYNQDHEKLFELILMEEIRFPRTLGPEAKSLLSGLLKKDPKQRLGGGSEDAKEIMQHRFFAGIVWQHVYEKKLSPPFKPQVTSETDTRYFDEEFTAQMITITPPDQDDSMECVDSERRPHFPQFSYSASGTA", "sequence (P31751 whole entry, looked up)": "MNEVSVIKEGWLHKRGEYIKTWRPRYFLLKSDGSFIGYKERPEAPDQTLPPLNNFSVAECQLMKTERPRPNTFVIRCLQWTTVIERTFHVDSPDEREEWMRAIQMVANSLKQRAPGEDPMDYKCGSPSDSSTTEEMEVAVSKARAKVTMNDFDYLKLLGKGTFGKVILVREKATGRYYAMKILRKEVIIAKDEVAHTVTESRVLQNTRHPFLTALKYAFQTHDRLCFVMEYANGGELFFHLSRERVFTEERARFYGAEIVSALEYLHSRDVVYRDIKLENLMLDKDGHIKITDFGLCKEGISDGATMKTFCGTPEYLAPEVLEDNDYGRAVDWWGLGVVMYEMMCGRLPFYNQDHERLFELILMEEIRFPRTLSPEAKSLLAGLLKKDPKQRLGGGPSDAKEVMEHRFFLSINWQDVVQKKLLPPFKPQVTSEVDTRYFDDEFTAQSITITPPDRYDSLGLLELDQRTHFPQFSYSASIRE", "sequence (Q9Y243 whole entry, looked up)": "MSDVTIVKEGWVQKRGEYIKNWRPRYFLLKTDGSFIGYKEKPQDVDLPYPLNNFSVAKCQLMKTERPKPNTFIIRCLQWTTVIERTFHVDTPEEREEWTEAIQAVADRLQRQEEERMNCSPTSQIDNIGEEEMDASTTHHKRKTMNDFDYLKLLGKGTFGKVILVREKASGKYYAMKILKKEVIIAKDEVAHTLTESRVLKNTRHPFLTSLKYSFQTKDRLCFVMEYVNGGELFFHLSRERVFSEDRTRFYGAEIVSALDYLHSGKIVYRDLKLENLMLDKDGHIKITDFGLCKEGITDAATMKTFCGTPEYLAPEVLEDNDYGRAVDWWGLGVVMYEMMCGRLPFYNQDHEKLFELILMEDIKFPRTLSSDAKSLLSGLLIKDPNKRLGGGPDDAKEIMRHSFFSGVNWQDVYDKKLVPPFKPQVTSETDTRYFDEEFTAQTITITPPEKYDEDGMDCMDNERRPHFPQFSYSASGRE", "assay": "Inhibition of Akt phosphorylation at […] in human PC3 cells at 8.8 uM after 24 hrs by Western blot analysis", "format": "cell-based", "method_in_brief": "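Protein expression was analysed by Western blotting of cells harvested after 24 h compound treatment.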"}, "[9]": {"assay": "Intrinsic hepatic clearance in liver microsomes (unknown origin) assessed per mg of protein at 8 ug/ml in presence of NADPH by UPLC analysis", "format": "ADME, Microsome", "conditions": "read-out: CLH (converted)"}, "[10]": {"system": "MCF7", "assay": "Induction of apoptosis in human MCF7 cells assessed as necrotic cells at 6 uM after 24 hrs by annexin V-FITC/propidium iodide staining based flow cytometry (reference value: 4.76%)", "format": "functional", "method_in_brief": "(§4)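 Apoptosis by Annexin V-FITC/PI dual staining: MCF-7 cells treated 24 h at 3, 6 and 9 µM, then harvested, stained and acquired by flow cytometry; early apoptotic = AnnexinV+/PI−, live = AnnexinV−/PI−, necrotic = AnnexinV−/PI+.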"}, "[11]": {"system": "MCF7", "assay": "Cell cycle arrest in human MCF7 cells assessed as accumulation at G0/G1 phase at 9 uM after 24 hrs by propidium iodide staining based flow cytometry (reference value: 45.67%)", "format": "functional", "method_in_brief": "as §1"}, "[12]": {"system": "MCF7", "assay": "Induction of apoptosis in human MCF7 cells assessed as early apoptotic cells at 9 uM after 24 hrs by annexin V-FITC/propidium iodide staining based flow cytometry (reference value: 7.36%)", "format": "functional", "method_in_brief": "as §4"}, "[13]": {"system": "MCF7", "assay": "Induction of apoptosis in human MCF7 cells assessed as late apoptotic cells at 6 uM after 24 hrs by annexin V-FITC/propidium iodide staining based flow cytometry (reference value: 5.25%)", "format": "functional", "method_in_brief": "as §4"}, "[14]": {"assay": "Elimination rate constant in liver microsomes (unknown origin) at 5 ug/ml measured up to 60 mins by UPLC analysis", "format": "ADME, Microsome"}, "[15]": {"system": "MCF7", "assay": "Decrease in PCNA levels in human MCF7 cells at 3 to 9 uM after 24 hrs by Western blot analysis", "format": "functional, cell-based", "method_in_brief": "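MCF-7 or PC-3 cells treated with compound for 24 h, harvested; PCNA, Bax and Bcl-2 protein expression checked by Western blotting.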"}, "[16]": {"system": "MCF7", "assay": "Induction of mitochondrial membrane depolarization in human MCF7 cells at 9 uM after 24 hrs by JC-1 staining based flow cytometry (reference value: 11%)", "format": "functional"}, "[17]": {"system": "MCF7", "assay": "Induction of apoptosis in human MCF7 cells assessed as early apoptotic cells at 3 uM after 24 hrs by annexin V-FITC/propidium iodide staining based flow cytometry (reference value: 7.36%)", "format": "functional", "method_in_brief": "as §4"}, "[18]": {"system": "MCF7", "assay": "Cell cycle arrest in human MCF7 cells assessed as accumulation at G0/G1 phase at 3 uM after 24 hrs by propidium iodide staining based flow cytometry (reference value: 45.67%)", "format": "functional", "method_in_brief": "as §1"}, "[19]": {"system": "MCF7", "assay": "Induction of mitochondrial membrane depolarization in human MCF7 cells at 3 uM after 24 hrs by JC-1 staining based flow cytometry (reference value: 11%)", "format": "functional"}, "[20]": {"assay": "Drug metabolism in liver microsomes (unknown origin) assessed as compound remaining at 5 ug/ml after 5 mins in presence of NADPH by UPLC analysis", "format": "ADME, Microsome", "conditions": "read-out: Drug metabolism", "method_in_brief": "as §3"}, "[21]": {"system": "MCF7", "assay": "Induction of mitochondrial membrane depolarization in human MCF7 cells at 6 uM after 24 hrs by JC-1 staining based flow cytometry (reference value: 11%)", "format": "functional"}}, "note": "The source made the active and inactive calls. The rule behind the calls is not given here."}
{"molecule": "Cc1ccc(/C=C2\\CN(Cc3cn(Cc4ccccc4F)nn3)C/C(=C\\c3ccc(C)cc3)C2=O)cc1", "values": [{"measurement": "Activity", "setting": "[1]", "result": 8.9, "unit": "%"}, {"measurement": "Activity", "setting": "[2]", "result": 0.81, "unit": "%"}, {"measurement": "viability at 8.8 µM", "setting": "[3]", "result": 80.8, "unit": "%"}, {"measurement": "Activity", "setting": "[4]", "result": 32.02, "unit": "%"}, {"measurement": "Activity", "setting": "[5]", "result": 0.88, "unit": "%"}, {"measurement": "Activity", "setting": "[6]", "result": "Dose-dependent effect"}, {"measurement": "remaining at 5 min, 8 ug/ml", "setting": "[7]", "result": 66, "unit": "%"}, {"measurement": "inhibition", "setting": "[8]", "result": 100, "unit": "%"}, {"measurement": "CLint scaled at 8 ug/ml", "setting": "[9]", "result": 2630, "unit": "mL/min/kg"}]}
{"molecule": "O=C1/C(=C/c2ccccc2F)CN(Cc2cn(Cc3ccc(F)cc3)nn2)C/C1=C\\c1ccccc1F", "values": [{"measurement": "Activity", "setting": "[10]", "result": 4.28, "unit": "%"}, {"measurement": "Activity", "setting": "[11]", "result": 2.22, "unit": "%"}, {"measurement": "Activity", "setting": "[12]", "result": 30.88, "unit": "%"}, {"measurement": "Activity", "setting": "[13]", "result": 15.2, "unit": "%"}, {"measurement": "k el at 1 h, 5 ug/ml", "setting": "[14]", "result": 0.00147, "unit": "s⁻¹"}, {"measurement": "Activity", "setting": "[15]", "result": "Active"}, {"measurement": "Activity", "setting": "[16]", "result": 89.87, "unit": "%"}, {"measurement": "Activity", "setting": "[17]", "result": 25.08, "unit": "%"}, {"measurement": "Activity", "setting": "[18]", "result": 38.9, "unit": "%"}, {"measurement": "Activity", "setting": "[19]", "result": 66.45, "unit": "%"}, {"measurement": "remaining at 5 min, 5 ug/ml", "setting": "[20]", "result": 46, "unit": "%"}, {"measurement": "Activity", "setting": "[21]", "result": 85.6, "unit": "%"}]}
